A selection: hits, their analogues and other compounds. The true share with any hit is near 3.8%.
KCNQ1 act = potentiates or activates the human KCNQ1 potassium channel; P51787; CHO-K1 KCNQ1, thallium flux FluxOR fluorescence; stronger effect = higher value; B-score at 10 µM; 310,000 compounds, 0.35% hits;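 active = fluorescence ratio B-score, a plate-corrected score, at least three library SD, with initial intensity B-score within 5 SD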
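assay system = CHO-K1 cells stably expressing KCNQ1 | medium = assay buffer, equal DMSO in all wells | timing = 37 °C overnight plating, 90-min dark dye load, 20-min compound pretreatment | measured by = kinetic FluxOR thallium fluorescence, 10-s 1-Hz baseline, 110-s post-stimulus read | measure = fluorescence change relative to baseline, converted to B score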
hERG protect = hERG (human) protection from proarrhythmic block | Q12809 | CHO-hERG, FluxOR thallium flux, dofetilide IC70 present | activation (rescue from dofetilide block), less the hit threshold, % at 10 µM | 310,000 compounds, 0.51% hits | AID 1511;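 active = activation above the mean of controls blocked by dofetilide plus 5 SD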;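 also: thallium influx through hERG after potassium depolarization seen as dye fluorescence rise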
KCNK3 inh = human KCNK3 channel inhibition, primary screen | O14649 | CHO-KCNK3 thallium flux, FluxOR fluorescence; stronger effect = lower value | B-score at 10 µM | 340,000 compounds, 0.84% hits | AID 602410;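 active = B-score under library mean minus 4 SD, starting fluorescence ratio at most library mean plus 5 SD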;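 also: more negative B-score means stronger inhibition of thallium flux through KCNK3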
Target sequence (O14649 whole entry, looked up): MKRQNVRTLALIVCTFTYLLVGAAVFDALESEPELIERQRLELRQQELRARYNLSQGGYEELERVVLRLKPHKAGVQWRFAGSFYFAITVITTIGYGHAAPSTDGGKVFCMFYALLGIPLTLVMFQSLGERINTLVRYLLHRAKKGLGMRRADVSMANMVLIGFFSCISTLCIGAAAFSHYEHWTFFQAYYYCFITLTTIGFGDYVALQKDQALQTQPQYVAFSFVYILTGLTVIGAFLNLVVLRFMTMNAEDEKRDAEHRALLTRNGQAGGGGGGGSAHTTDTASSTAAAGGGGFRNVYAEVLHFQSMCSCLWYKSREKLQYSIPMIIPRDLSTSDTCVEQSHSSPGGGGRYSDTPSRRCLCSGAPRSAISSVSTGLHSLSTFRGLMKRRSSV
Kir21 inh = Kir2.1 (mouse) channel inhibition; HEK293-Kir2.1, FluxOR thallium flux fluorescence; stronger effect = lower value; AID 1672; 310,000 compounds, 0.85% hits; P35561; B-score at 10 µM;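 active = fluorescence ratio B-score at or below minus 3 SD of library scores, with starting-brightness B-score within 2 SD, cut at about -4.2 in these data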;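 also: channel flux triggered by added potassium and thallium sulfate stimulus; B-score of peak minus minimum fluorescence over baseline after thallium stimulus; more negative B-score means stronger Kir2.1 block with less thallium influx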
Target sequence (P35561 whole entry, looked up): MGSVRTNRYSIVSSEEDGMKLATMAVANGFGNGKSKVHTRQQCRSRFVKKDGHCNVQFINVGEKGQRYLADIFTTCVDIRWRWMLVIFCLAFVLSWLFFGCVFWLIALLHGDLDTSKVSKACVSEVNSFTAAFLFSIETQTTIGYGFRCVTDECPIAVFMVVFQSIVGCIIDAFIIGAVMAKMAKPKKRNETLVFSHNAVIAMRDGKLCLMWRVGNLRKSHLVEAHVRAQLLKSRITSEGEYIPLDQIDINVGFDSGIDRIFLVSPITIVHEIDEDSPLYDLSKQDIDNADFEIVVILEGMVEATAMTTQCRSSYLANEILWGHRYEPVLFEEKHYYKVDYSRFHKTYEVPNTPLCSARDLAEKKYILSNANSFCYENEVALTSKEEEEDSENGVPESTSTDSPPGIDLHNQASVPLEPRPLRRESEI
KCNK9 inh = inhibitors of human KCNK9 two-pore domain potassium channel | B-score at 10 µM | Q9NPC2 | HEK293 KCNK9, FluxOR thallium flux fluorescence; stronger effect = lower value | 310,000 compounds, 1.2% hits | AID 488922;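 active = ratio B-score over 3 SD below the library mean, with starting fluorescence within 5 SD of its mean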;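 also: negative B-score means less thallium flux so channel inhibition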
KCNQ1 inh = human KCNQ1 channel inhibition; 310,000 compounds, 1.3% hits; P51787; CHO-K1 KCNQ1, FluxOR thallium flux fluorescence; stronger effect = higher value; B-score at 10 µM;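 active = compounds whose thallium flux B-score, printed positive for inhibition, exceeds three library SD while starting fluorescence stays within three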;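 also: channel opened by potassium depolarization with thallium stimulus after 20 min compound exposure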
KCNQ1 block val = reconfirmed blocker of the human KCNQ1 potassium channel. inhibition, % at 10 µM. KCNQ1 cell line, FluxOR thallium flux fluorescence. AID 588353. shares compounds with KCNQ1 inh. 1,600 compounds, 93% hits;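 active = primary screen active, with duplicate mean exceeding buffer control mean plus 3 SD of buffer wells, cut at about 28% in these data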
CHO KCNQ1 ctr = KCNQ1 inhibitor counter-screen hit in parental CHO cells. shares compounds with KCNQ1 inh. parental CHO-K1, FluxOR thallium flux fluorescence ratio; stronger effect = lower value; zero means no signal rise above baseline. fluorescence ratio (Tl flux) at 10 µM. 1,600 compounds, 21% hits. AID 588366;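 active = mean of duplicate thallium-flux fluorescence ratios in parental host cells more than 5 SD below the buffer control mean, cut at about 0.38 in these data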;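 also: ratio is peak minus minimum fluorescence divided by baseline fluorescence; actives read low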
KCNQ1 ephys val = blocks human KCNQ1 current in automated patch clamp | KCNQ1-CHO cells | 490 compounds, 20% hits | shares compounds with KCNQ1 inh | calls only at 10 µM;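 active = KCNQ1 current drop exceeding 3 SD of negative control wells, seen in both duplicate runs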;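 also: steady state current during a 2 s step from -80 to +40 mV; negative values mean current inhibition and positive values mean potentiation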
KCNQ2 inh = selectivity of KCNQ1 inhibitors: inhibition of rat KCNQ2 channel | shares compounds with KCNQ1 inh | KCNQ2 cells, FluxOR thallium flux fluorescence | inhibition, % at 10 µM | 1,600 compounds, 71% hits | AID 651746;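 active = mean percent inhibition of the KCNQ2 thallium signal more than 5 SD above the buffer-only control wells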;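 also: KCNQ2 expressed in CHO cells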
KCNQ1-KCNE1 inh = human KCNQ1/KCNE1 inhibition in KCNQ1 specificity screen; shares compounds with KCNQ1 inh; inhibition, % at 10 µM; 1,600 compounds, 77% hits; KCNQ1/KCNE1 cells, FluxOR thallium flux fluorescence;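 active = mean percent inhibition of duplicate wells above the buffer-only control mean plus 3 SD of those controls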
Hits are given with their value; 0 = inactive; - = not tested or not shown; + = active, no number.

SMILES | KCNQ1 act | hERG protect | KCNK3 inh | Kir21 inh | KCNK9 inh | KCNQ1 inh | KCNQ1 block val | CHO KCNQ1 ctr | KCNQ2 inh | KCNQ1-KCNE1 inh | others
Cc1c(C(=O)O)sc2nc(CSc3ncc(C(F)(F)F)cc3Cl)[nH]c(=O)c12 | 0 | 0 | 0 | 0 | 0 | 0 | - | - | - | -
CCN(CC)CC(O)COc1ccccc1C(=O)CCc1ccccc1 (configuration not stated) | 0 | 0 | 0 | 0 | 0 | 0 | - | - | - | -
Cc1ccc(NC(=O)COc2cccc(C)c2C)cc1S(=O)(=O)N1CCCCCC1 | 0 | 0 | 0 | 0 | 0 | 6 | 85.0 | 0 | 119.3% | 134.5%
CC1(C)CC(=O)C2=C(C1)OC1=C(C(=O)CC(C)(C)C1)C2c1ccc(O)c([N+](=O)[O-])c1 | 0 | 0 | 0 | 0 | 0 | 0 | - | - | - | -
Cc1cc(C)c(S(=O)(=O)N2CCN(C(=O)c3ccc(-n4cncn4)c([N+](=O)[O-])c3)CC2)c(C)c1 | 0 | 0 | 0 | 0 | 0 | 0 | - | - | - | -
Fc1ccc(NC(=S)Nc2ccccc2N2CCOCC2)cc1Cl | 0 | 0 | 0 | -7.36 | 0 | 9 | 0 | 0 | 0 | 0
Cc1cccc(C(=O)OC(C)C(=O)Nc2ccc(S(=O)(=O)N3CCCC3)cc2)c1O (configuration not stated) | 0 | 0 | 0 | 0 | 0 | 10 | 136.0 | 0.379 | 117.0% | 177.5%
CC(NC(=O)C(C)N1CCN(Cc2ccccc2)CC1)c1ccccc1 (configuration not stated) | 0 | 0 | 0 | 0 | 0 | 0 | - | - | - | -
Cc1cc(CC(=O)O)c2oc(-c3ccoc3)cc(=O)c2c1 | 0 | 0 | 0 | 0 | 0 | 0 | - | - | - | -
CCC(C)Nc1nc(-c2cccc(OC)c2O)nc2ccccc12 (configuration not stated) | 0 | 0 | -11.7 | 0 | 0 | 11 | 125.0 | 0.309 | 0 | 139.0%
COc1ccc(N2CCN(C(=O)Cn3ncc4c([nH]c5ccccc54)c3=O)CC2)cc1 | 0 | 0 | 0 | 0 | 0 | 0 | - | - | - | -
CCOc1ccc(CCNC(=O)COn2nnc3ccc(S(=O)(=O)N4CCOCC4)cc32)cc1OCC | 0 | 0 | 0 | 0 | 0 | 0 | - | - | - | -
COc1cc(Nc2c3ccccc3nc3ccccc23)cc(OC)c1OC | 0 | 0 | 0 | 0 | 0 | 0 | - | - | - | -
O=C(COC(=O)/C=C/c1ccccc1)NNC(=O)c1ccc([N+](=O)[O-])cc1 | 0 | 0 | 0 | 0 | 0 | 0 | - | - | - | -
CCN(CC)c1ncnc2c1cnn2Cc1ccc(C)cc1 | 0 | 0 | 0 | 0 | 0 | 0 | - | - | - | -
Cc1cc(Br)ccc1NC(=O)c1sc2ncnc(N3CCN(c4ccccn4)CC3)c2c1C | 0 | 0 | 0 | 0 | 0 | 6 | 89.0 | 0 | 103.7% | 82.5% | KCNQ1 ephys val=0
CC(C)OC(=O)CSc1nc2c(c(C3CC=CCC3)c1C#N)CCC2 (configuration not stated) | 0 | 0 | 0 | 0 | 0 | 10 | 95.5 | 0.377 | 132.0% | 106.0%
COc1cccc(/C=N/NC(=O)CN(C)S(=O)(=O)c2ccccc2)c1OC | - | - | 0 | - | - | - | - | - | - | -
Clc1ccc(-c2cc3ccccc3nc2N2CCCC2)cc1 | 0 | 0 | 0 | 0 | 0 | 12 | 130.0 | 0 | 82.7% | 167.0% | KCNQ1 ephys val=0
CCc1cc(Br)ccc1NC(=S)NCCc1ccccc1 | 0 | 0 | 0 | -7.87 | 0 | 6 | 65.0 | 0 | 59.0% | 70.0%
CC(C)CCN(C(=O)CCSc1ccc(F)cc1)c1c(N)n(Cc2ccccc2)c(=O)[nH]c1=O | 0 | 0 | 0 | 0 | 0 | 0 | - | - | - | -
CCOc1ccc(N2C(=O)S/C(=C\c3cc(OC)c(OC)c(OC)c3)C2=O)cc1 | 0 | 0 | 0 | 0 | 0 | 0 | - | - | - | -
CC(C)(C)c1ccc(NC(=O)Cn2cnc3cc([N+](=O)[O-])ccc3c2=O)cc1 | 0 | 0 | 0 | 0 | 0 | 0 | - | - | - | -
CCCCNc1ccc2c3c(cccc13)C(=O)N(CCCC)C2=O | 0 | 0 | 0 | 0 | 0 | 24 | + | 0.0105 | 0 | 0
Cc1c(C(=O)Nc2c(F)cccc2F)sc2ncnc(N3CCN(c4ccccc4)CC3)c12 | 0 | 0 | 0 | 0 | 0 | 7 | 64.5 | 0 | 104.0% | 88.0%
SMILES | KCNQ1 act | hERG protect | KCNK3 inh | Kir21 inh | KCNK9 inh | KCNQ1 inh | KCNQ1 block val | CHO KCNQ1 ctr | KCNQ2 inh | KCNQ1-KCNE1 inh | others
S=C(NCCSCc1ccccc1Cl)Nc1ccccc1 | 0 | 0 | 0 | 0 | 0 | 10 | 106 | 0 | 87% | 58% | KCNQ1 ephys val=0
N#CC(c1ccccc1)(c1ncc(C(F)(F)F)cc1Cl)N1CCOCC1 (configuration not stated) | 0 | 0 | 0 | 0 | 0 | 6 | 74 | 0 | 99% | 84%
CC1=C(C(=O)Nc2cccc(C(=O)N3CCN(c4cccc(C(F)(F)F)c4)CC3)c2)SCCO1 | 0 | 0 | 0 | 0 | 0 | 0 | - | - | - | -
Cc1cc(SCc2ccc([N+](=O)[O-])cc2)nc(=O)[nH]1 | 0 | 0 | 0 | 0 | 0 | 0 | - | - | - | -
O=C(CCc1ccccc1)c1c(O)cc(O)cc1O | 0 | 0 | 0 | 0 | 0 | 10 | 123 | 0.37 | 102% | 177%
Cc1ccc2c(c1)C(=O)CC(c1ccc3c(c1)OCCO3)O2 (configuration not stated) | 0 | 0 | 0 | 0 | 0 | 0 | - | - | - | -
Oc1c(C=Nc2cccc3cccnc23)sc2ccccc12 | 0 | 0 | - | 0 | -8.12 | 10 | 87.5 | 0.359 | 0 | 134.0%
CCOC(=O)c1ccc(NC(=O)c2cccc(S(=O)(=O)N3c4ccccc4CC3C)c2)s1 (configuration not stated) | 0 | 0 | 0 | 0 | 0 | 7 | 89 | 0 | 0 | 110% | KCNQ1 ephys val=0
CC(C)(C)OC(=O)NOCC(=O)N(Cc1ccccc1)CC(O)COc1ccccc1 (configuration not stated) | 0 | 0 | 0 | 0 | 0 | 0 | - | - | - | -
COc1cc(NC(=O)COc2ccc(-n3ccnc3)cc2)cc(OC)c1 | 0 | 0 | 0 | 0 | 0 | 0 | - | - | - | -
CCOc1ccccc1NC(=O)C(OC(=O)c1ccccc1)c1ccccc1 (configuration not stated) | 0 | 0 | 0 | 0 | -6.9 | 6 | 90 | 0 | 107% | 126% | KCNQ1 ephys val=0
CN(Cc1cccnc1)C(=O)c1cc(COc2ccc3c(c2)CCCC3)on1 | 0 | 0 | 0 | 0 | 0 | 7 | 115.0 | 0 | 81.0% | 45.5% | KCNQ1 ephys val=0
CC1CCN(CC(O)COCCC23CC4CC(CC(C4)C2)C3)CC1 (configuration not stated) | 0 | 0 | 0 | 0 | 0 | 7 | 72 | 0.38 | 79% | 76%
CN(Cc1ccc(Cl)cc1Cl)C(=O)c1cccc(S(=O)(=O)N2CCN(c3ccccc3)CC2)c1 | 0 | 0 | 0 | 0 | 0 | 6 | 91.5 | 0 | 90.0% | 67.5% | KCNQ1 ephys val=0

High-throughput results from PubChem BioAssay.
